Data reported in ChEMBL document CHEMBL5505959, “Identification of 4-amino-2-Pyridones as new potent PCSK9 inhibitors: From phenotypic hit discovery to in vivo tolerability” (Eur J Med Chem, 2024).
The source made the active and inactive calls. The rule behind the calls is not given here.

Experiments:
[1] = test system: HepG2; test: Inhibition of basal PCSK9 activity in human HepG2 cells at 6.25 to 12.5 uM incubated for 24 hrs by luciferase assay; assay type: functional, cell-based; conditions: dose 6.25-12.5 µM
Outline: (§1)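 HepG2 cells were seeded at 8 × 10⁵ per well and transiently transfected with pGL3-PCSK9-D4 (−440 to −94 region), or with SRE- or HNF-mutant constructs. At 48 h post-transfection, cells were treated 24 h with compound or simvastatin 5 μM. Promoter activity was read as luciferase luminescence.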

[2] = test system: HepG2; test: Downregulation of proPCSK9 protein expression in human HepG2 cells at 6.25 uM by Western blot analysis; assay type: functional, cell-based
Outline: (§2)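 HepG2 cells were treated overnight or for 24 h, alone or with simvastatin 40 μM. Lysates (1 % NP-40, 150 mM NaCl, 50 mM Tris-HCl pH 7.5) were loaded at 25 µg protein on 4–20 % SDS-PAGE. Blots were probed for proPCSK9, mature PCSK9 and LDLR, and densitometry was normalized to β-actin or GAPDH. Mean ± SD of three independent experiments.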

[3] = test system: HepG2; test: Effect on HMG-CoA reductase mRNA level in human HepG2 cells at 50 to 100 uM by qRT-PCR analysis; assay type: functional, cell-based; conditions: dose 50-100 µM
Outline: (§3)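 Total RNA was taken from treated HepG2 cells for RT-qPCR of PCSK9, FAS and HMG-CoA reductase. Cycling was 50 °C 10 min, 95 °C 2 min, then 40 cycles of 95 °C 5 s and 60 °C 10 s. Relative quantification used ΔΔCt against 18S, corrected for primer efficiency. Mean ± SD of three independent experiments.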

[4] = Downregulation of simvastatin induced PCSK9 expression in human HepG2 cells at 12.5 uM by Western blot analysis relative to control; assay type: functional; outline: as §2
[5] = test system: HepG2; test: Induction of LDLR expression in human HepG2 cells at 6.25 incubated for 24 hrs in presence of simvastatin by Western blot analysis; assay type: functional, cell-based; outline: as §2
[6] = Downregulation of mature PCSK9 protein expression in human HepG2 cells at 12.5 uM by Western blot analysis relative to control; assay type: functional; outline: as §2
[7] = test system: HepG2; test: Effect on HMG-CoA reductase mRNA level in human HepG2 cells at 6.25 to 25 uM by qRT-PCR analysis; assay type: functional, cell-based; conditions: dose 6.25-25 µM; outline: as §3
[8] = Downregulation of extracellular PCSK9 level in human HepG2 cells at 6.25 to 12.5 uM under conditioned media by ELISA method relative to control; assay type: functional; conditions: dose 6.25-12.5 µM
Outline: (§4)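 Secreted PCSK9 was measured in HepG2 conditioned media with a human PCSK9 DuoSet sandwich ELISA. Media were centrifuged at 15000 rpm for 10 min and diluted before reading absorbance at 450 nm. Values were normalized to HepG2 total protein content. Mean ± SD of three independent experiments.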

[9] = Downregulation of proPCSK9 protein expression in human HepG2 cells at 12.5 uM by Western blot analysis relative to control; assay type: functional; outline: as §2
[10] = test system: HepG2; test: Inhibition of PCSK9 promotor activity in human HepG2 cells harbouring pGL3-PCSK9-SRE mutant at 6.25 to 12.5 uM incubated for 24 hrs by luciferase assay; assay type: functional, cell-based; conditions: dose 6.25-12.5 µM; outline: as §1
[11] = test system: HepG2; test: Downregulation of PCSK9 level in human HepG2 cells at 6.25 to 12.5 uM under conditioned media by ELISA method; assay type: functional, cell-based; conditions: dose 6.25-12.5 µM; outline: as §4
[12] = test system: HepG2; test: Downregulation of mature PCSK9 protein expression in human HepG2 cells at 6.25 uM by Western blot analysis; assay type: functional, cell-based; outline: as §2
[13] = Downregulation of PCSK9 expression in human HepG2 cells at 6.25 to 12.5 uM by Western blot analysis relative to control; assay type: functional; conditions: dose 6.25-12.5 µM; outline: as §2
[14] = test system: HepG2; test: Inhibition of simvastatin induced PCSK9 activation in human HepG2 cells at 6.25 to 12.5 uM incubated for 24 hrs by luciferase assay; assay type: functional, cell-based; conditions: dose 6.25-12.5 µM; outline: as §1
[15] = test system: HepG2; test: Inhibition of PCSK9 promotor activity in human HepG2 cells harbouring pGL3-PCSK9-HNF mutant at 6.25 to 12.5 uM incubated for 24 hrs by luciferase assay; assay type: functional, cell-based; conditions: dose 6.25-12.5 µM; outline: as §1
[16] = test system: HepG2; test: Inhibition of PCSK9 transcription activity in human HepG2 cells harbouring FLAG tagged PCSK9 at 6.25 to 12.5 uM incubated for 24 hrs by luciferase assay; assay type: functional, cell-based; conditions: dose 6.25-12.5 µM
[17] = test system: HepG2; test: Effect on FAS mRNA level in human HepG2 cells at 6.25 to 25 uM by qRT-PCR analysis; conditions: dose 6.25-25 µM
[18] = test system: HepG2; test: Downregulation of PCSK9 mRNA level in human HepG2 cells by qRT-PCR analysis; assay type: functional, cell-based; conditions: dose 6.25-25 µM; outline: as §3
[19] = test system: HepG2; test: Downregulation of PCSK9 protein level in human HepG2 cells at 5 uM by Western blot analysis; assay type: functional, cell-based; outline: as §2
[20] = test system: HepG2; test: Downregulation of PCSK9 mRNA level in human HepG2 cells at 6 to 25 uM by qRT-PCR analysis; assay type: functional, cell-based; conditions: dose 6-25 µM; outline: as §3
[21] = test system: HepG2; test: Cytotoxicity against human HepG2 cells assessed as reduction in cell viability at 6 to 100 uM measured after 24 hrs by SRB assay; assay type: functional, cell-based; conditions: dose 6-100 µM
Outline: (§5)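 HepG2 seeded 8000 cells/well in complete MEM; next day medium replaced with 0.4 % FBS medium containing compound or DMSO control. Viability was read by sulforhodamine B assay after 24 h, with absorbance at 570 nm. Dose-response series used 6.25, 12.5, 25, 50 or 100 μM; newer analogues were tested at a fixed 5 μM. Data are mean ± SD of three independent experiments.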

[22] = test system: HepG2; test: Cytotoxicity against human HepG2 cells assessed as reduction in cell viability at 5 uM measured after 24 hrs by SRB assay relative to control; assay type: functional; outline: as §5
[23] = test system: HepG2; test: Effect on proPCSK9 expression in human HepG2 cells by Western blot analysis; assay type: functional, cell-based; outline: as §2
[24] = Induction of LDLR expression in human HepG2 cells by measuring fold increase by Western blot analysis; assay type: functional; outline: as §2
[25] = test system: HepG2; test: Downregulation of simvastatin induced PCSK9 expression in human HepG2 cells measured after 24 hrs by Western blot analysis; assay type: functional, cell-based; outline: as §2
[26] = Toxicity in C57BL/6 mouse assessed as reduction in ALT plasma level at 40 mg/kg, sc measured after 7 days by ELISA method; assay type: organism-based; conditions: in vivo, 168 h, time 7 day
Outline: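 Male C57BL/6J mice, 3 months old, dosed subcutaneously at 40 mg/kg daily for seven days in Transcutol. Killed under isoflurane 6 h after the final dose. Retro-orbital blood taken into EDTA and spun at 3000 rpm, 4 °C, 10 min. Plasma ALT measured by ELISA kit. Mean ± SEM, n = 5–6 per group.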

[27] = test system: HepG2; test: Downregulation of PCSK9 mRNA level in human HepG2 cells at 25 uM by qRT-PCR analysis; assay type: functional, cell-based; outline: as §3
[28] = test system: HepG2; test: Cytotoxicity against human HepG2 cells assessed as reduction in cell viability at 25 uM measured after 24 hrs by SRB assay; assay type: functional, cell-based; outline: as §5
[29] = test system: HepG2; test: Cytotoxicity against human HepG2 cells assessed as reduction in cell viability at 50 to 100 uM measured after 24 hrs by SRB assay; assay type: functional, cell-based; conditions: dose 50-100 µM; outline: as §5
[30] = test system: HepG2; test: Induction of LDLR expression in human HepG2 cells by Western blot analysis; assay type: functional, cell-based; outline: as §2
[31] = test system: HepG2; test: Downregulation of mature PCSK9 level in human HepG2 cells by Western blot analysis; assay type: functional, cell-based; outline: as §2
[32] = test system: HepG2; test: Downregulation of proPCSK9 level in human HepG2 cells by Western blot analysis; assay type: functional, cell-based; outline: as §2
[33] = test system: HepG2; test: Cytotoxicity against human HepG2 cells assessed as reduction in cell viability at 100 uM measured after 24 hrs by SRB assay; assay type: functional, cell-based; outline: as §5

For `CCCCCNc1cc(C)n(Cc2ccc(Cl)cc2)c(=O)c1`, the inhibition [1] was “inactive”, the Activity [2] was “inactive” and the Activity [3] was “Active”. The Activity [4] was 100%, the Activity [5] was “Active” and the Activity [6] was 100%. For the same compound, the Activity [7] was “inactive”, the Activity [8] was 35.8% and the Activity [9] was 100%. For the same compound, the inhibition [10] was “inactive”, the Activity [11] was “Active” and the Activity [12] was “inactive”. For the same compound, the Activity [13] was 65%, the inhibition [14] was “Active” and the inhibition [15] was “inactive”. The inhibition [16] was “inactive”, the Activity [17] was “inactive” and the Activity [18] was “Dose-Dependent Effect”.

With `CCCCCn1c(C)cc(NCc2ccc(Cl)cc2)cc1=O` the Activity [19] was “Active”, the Activity [20] was “Active” and the Activity [21] was “inactive”.

In the case of `Cc1cc(NCc2ccc(Cl)cc2)cc(=O)n1Cc1ccc(Cl)cc1`, the Activity [22] is reported as >95%.

For `Cc1cc(NCc2ccc(CCC(C)C)cc2)cc(=O)n1Cc1ccc(CCC(C)C)cc1`, the Activity [23] was “inactive”, the Activity [22] was >95% and the “fold change (FC)” value [24] was 3.

For `CCCCCN(C(C)=O)c1cc(C)n(Cc2ccc(C(F)(F)F)cc2)c(=O)c1`, the Activity [22] was >95%.

For `CCCCCNc1cc(C)n(Cc2ccc(C(F)(F)F)cc2)c(=O)c1`, the Activity [22] was >95%.

For `Cc1cc(NCc2ccc(C(F)(F)F)cc2)cc(=O)n1CC(C)C`, the Activity [22] was >95%.

With `COc1cccc(CNc2cc(C)n(Cc3cccc(OC)c3OC)c(=O)c2)c1OC` the Activity [22] was >95%.

For `Cc1cc(NC2CCCC2)cc(=O)n1Cc1ccc(C(F)(F)F)cc1`, the Activity [22] was >95%.

For `CCC(C)(C)C(=O)O[C@H]1C[C@@H](C)C=C2C=C[C@H](C)[C@H](CC[C@@H]3C[C@@H](O)CC(=O)O3)[C@H]21`, the Activity [25] was “inactive”.

With `Cc1cc(C(=O)C2=C(O)C(=O)N(CCCN3CCOCC3)C2c2ccncc2)ccc1OCc1ccccc1` (configuration not stated) the Activity [26] was “Non-Toxic”.

In the case of `CC(=O)N(Cc1ccc(C(F)(F)F)cc1)c1cc(C)n(Cc2ccc(C(F)(F)F)cc2)c(=O)c1`, the Activity [22] is reported as >95%.

In the case of `COc1ccc(CNc2cc(C)n(Cc3ccc(OC)cc3)c(=O)c2)cc1`, the Activity [22] is reported as >95%.

In the case of `CCCCCNc1cc(C)n(Cc2ccccc2)c(=O)c1`, the Activity [22] is reported as >95%.

In the case of `Cc1cc(NCCC(C)C)cc(=O)n1Cc1ccccc1`, the Activity [22] is reported as >95%.

With `COc1ccc(CNc2cc(C)n(Cc3ccc(OC)c(OC)c3)c(=O)c2)cc1OC` the Activity [22] was >95%.

In the case of `Cc1cc(NCCc2ccccc2)cc(=O)n1Cc1ccc(Cl)cc1`, the Activity [27] is reported as “Active”, the Activity [28] is reported as “inactive” and the Activity [29] is reported as “Active”.

In the case of `CCCCCn1c(C)cc(NCc2ccccc2)cc1=O`, the Activity [22] is reported as >95%.

For `CCCCCNc1cc(C)n(Cc2ccc(OC)cc2)c(=O)c1`, the Activity [30] was “inactive”, the Activity [31] was “Active” and the Activity [32] was “Active”.

In the case of `CCCCCNc1cc(C)n(CCCCC)c(=O)c1`, the Activity [33] is reported as “Active”, the Activity [19] is reported as “Active” and the Activity [20] is reported as “Active”.

In the case of `Cc1cc(NCc2ccc(Cl)cc2)cc(=O)n1CCC(C)C`, the Activity [22] is reported as >95%.

For `COc1ccc(Cn2c(C)cc(NC3CCCC3)cc2=O)cc1`, the Activity [22] was >95%.

With `CCCCCn1c(C)cc(NCc2ccc(C(F)(F)F)cc2)cc1=O` the Activity [22] was >95%.

With `Cc1cc(NCc2ccccc2)cc(=O)n1CCC(C)C` the Activity [22] was >95%.

For `CCCCCNc1cc(C)n(Cc2cccc(OC)c2OC)c(=O)c1`, the Activity [22] was >95%.
